Measured values published in ChEMBL document CHEMBL3232953, “Synthesis, characterization and anti-proliferative activity of heterocyclic hypervalent organoantimony compounds” (Eur J Med Chem, 2014).

Experiments:
A549 [1] = test: Antiproliferative activity against human A549 cells after 48 hrs by CCK-8 assay; format: functional, cell-based; conditions: A549, 48 h
In short: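 A549 cells in RPMI1640 with 10% newborn calf serum and 1% penicillin-streptomycin at 37 °C, 5% CO2. Seeded 5 × 10³ cells/well, compounds added after 12 h from DMSO stocks diluted in medium (final DMSO < 0.1% v/v). After 48 h, CCK-8 added for 2 h and OD read at 490 nm. IC50 by Probit regression of inhibition ratio against concentration. At least three experiments.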

A549 [2] = test: Antiproliferative activity against human A549 cells at 30 uM after 24 to 72 hrs by CCK-8 assay; format: functional
In short: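 Time course in A549 cells seeded 5 × 10³ cells/well. Compounds tested at 1, 3, 10 and 30 […] for the periods shown, with final DMSO < 0.1%. Viability by CCK-8 (2 h, OD 490 nm). Mean ± S.D. of three experiments done in triplicate, one-way ANOVA against 24 h and 48 h.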

SMILES	IC50 (A549 [1]) [µM]	inhibition at 30 µM (A549 [2]) [%]
CC(C)(C)N(Cc1ccccc1Br)Cc1ccccc1Br	> 30	
Brc1ccccc1CN(Cc1ccccc1Br)C1CCCCC1	> 30	9.39
Brc1ccccc1CN(Cc1ccccc1Br)c1ccccc1	> 30	
